Experimental data reported in ChEMBL document CHEMBL3351839, “Design, synthesis, in silico molecular docking and biological evaluation of novel oxadiazole based thiazolidine-2,4-diones bis-heterocycles as PPAR-γ agonists” (Eur J Med Chem, 2014).
Calls of active or inactive are those of the source. No cut-off for these calls is given here.

Assays:
Rattus norvegicus [1] = species on record: Rattus norvegicus; experiment: Toxicity in streptozotocin induced diabetic Albino Wistar rat model assessed as induction of sinusoidal space dilation measured 5 hrs post dose by haematoxylin and eosin staining based microscopy; assay type: organism-based; details: in vivo
Rattus norvegicus [2] = species on record: Rattus norvegicus; experiment: Hepatoprotective effect in streptozotocin induced diabetic Albino Wistar rat model assessed as reduction in serum ALP level; assay type: functional, organism-based
Summary of the method: (§1)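 Serum from STZ-diabetic rats (60 mg/kg i.p.) after oral treatment in 0.25% CMC. AST and ALT measured by the Reitman–Frankel method; ALP by the Walter–Schult method with p-nitrophenyl phosphate substrate.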

Rattus norvegicus [3] = species on record: Rattus norvegicus; experiment: Hepatoprotective effect in streptozotocin induced diabetic Albino Wistar rat model assessed as reduction in serum ALT level; assay type: functional, organism-based; summary of the method: as §1
Rattus norvegicus [4] = species on record: Rattus norvegicus; experiment: Toxicity in streptozotocin induced diabetic Albino Wistar rat model assessed as induction of centrizonal triad inflammation measured 5 hrs post dose by haematoxylin and eosin staining based microscopy; assay type: organism-based; details: in vivo
Rattus norvegicus [5] = species on record: Rattus norvegicus; experiment: Toxicity in streptozotocin induced diabetic Albino Wistar rat model assessed as induction of portal triad inflammation measured 5 hrs post dose by haematoxylin and eosin staining based microscopy; assay type: organism-based; details: in vivo
Rattus norvegicus [6] = species on record: Rattus norvegicus; experiment: Hepatoprotective effect in streptozotocin induced diabetic Albino Wistar rat model assessed as reduction in serum AST level; assay type: functional, organism-based; summary of the method: as §1
3T3-L1 = experiment: Increase in PPARgamma gene expression in mouse 3T3L1 cells at 10 uM incubated for 24 hrs by real-time PCR method relative to untreated control; assay type: functional
Summary of the method: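 3T3-L1 cells in DMEM with 10% calf serum, seeded 24 h ahead in 24-well plates, exposed to 10 µM compound 24 h at 37 °C, 5% CO2; DMSO vehicle as negative control. RNA extracted, reverse transcribed, qPCR in triplicate, repeated twice; relative PPAR-γ transcript by Ct method normalised to β-actin.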

Rattus norvegicus [7] = experiment: Antidiabetic activity in streptozotocin induced diabetic Albino Wistar rat model assessed as blood glucose level dosed orally at equimolar dose of Pioglitazone by glucose oxidase method; assay type: functional
Summary of the method: (§2)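 STZ 60 mg/kg i.p. (freshly made in 0.1 M citrate buffer pH 4.5) to overnight-fasted rats, 5% glucose to drink overnight; diabetic if blood glucose >250 mg/dL on day 3. […] Mean ± SEM, n=5; one-way ANOVA with Dunnett's t test.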

Rattus norvegicus [8] = experiment: Antidiabetic activity in streptozotocin induced diabetic Albino Wistar rat model assessed as blood glucose level at 36 mg/kg, po by glucose oxidase method; assay type: functional; summary of the method: as §2
Rattus norvegicus [9] = experiment: Antidiabetic activity in streptozotocin induced diabetic Albino Wistar rat model assessed as reduction in blood glucose level measured 90 mins after insulin dosing by insulin tolerance test; assay type: functional, organism-based
Summary of the method: (§3)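 STZ-diabetic rats (60 mg/kg i.p.; glucose >250 mg/dL on day 3) given compound orally as 0.25% CMC suspension, then oral glucose tolerance and insulin tolerance tests, blood glucose followed over time. Groups: normal control, normal + compound, diabetic control, treated diabetic. Mean ± SEM of five observations; one-way ANOVA, Dunnett's t test.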

Rattus norvegicus [10] = species on record: Rattus norvegicus; experiment: Antidiabetic activity in streptozotocin induced diabetic Albino Wistar rat model assessed as reduction in blood glucose level by oral glucose tolerance test; assay type: functional, organism-based; summary of the method: as §3
[11] = molecular target: Voltage-gated inwardly rectifying potassium channel KCNH2 (Homo sapiens, UniProt Q12809); experiment: Inhibition of human ERG
Rattus norvegicus [12] = experiment: Toxicity in normal Albino Wistar rat assessed as increase in body weight dosed for 15 days; assay type: organism-based; details: in vivo, 360 h
Summary of the method: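 Normal and STZ-diabetic Wistar rats (STZ 60 mg/kg i.p.) dosed orally daily for 15 days in 0.25% CMC suspension; body weight compared with normal and diabetic controls. Mean ± SEM, n=5; one-way ANOVA with Dunnett's t test.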

Chain of Voltage-gated inwardly rectifying potassium channel KCNH2 (Q12809 whole entry): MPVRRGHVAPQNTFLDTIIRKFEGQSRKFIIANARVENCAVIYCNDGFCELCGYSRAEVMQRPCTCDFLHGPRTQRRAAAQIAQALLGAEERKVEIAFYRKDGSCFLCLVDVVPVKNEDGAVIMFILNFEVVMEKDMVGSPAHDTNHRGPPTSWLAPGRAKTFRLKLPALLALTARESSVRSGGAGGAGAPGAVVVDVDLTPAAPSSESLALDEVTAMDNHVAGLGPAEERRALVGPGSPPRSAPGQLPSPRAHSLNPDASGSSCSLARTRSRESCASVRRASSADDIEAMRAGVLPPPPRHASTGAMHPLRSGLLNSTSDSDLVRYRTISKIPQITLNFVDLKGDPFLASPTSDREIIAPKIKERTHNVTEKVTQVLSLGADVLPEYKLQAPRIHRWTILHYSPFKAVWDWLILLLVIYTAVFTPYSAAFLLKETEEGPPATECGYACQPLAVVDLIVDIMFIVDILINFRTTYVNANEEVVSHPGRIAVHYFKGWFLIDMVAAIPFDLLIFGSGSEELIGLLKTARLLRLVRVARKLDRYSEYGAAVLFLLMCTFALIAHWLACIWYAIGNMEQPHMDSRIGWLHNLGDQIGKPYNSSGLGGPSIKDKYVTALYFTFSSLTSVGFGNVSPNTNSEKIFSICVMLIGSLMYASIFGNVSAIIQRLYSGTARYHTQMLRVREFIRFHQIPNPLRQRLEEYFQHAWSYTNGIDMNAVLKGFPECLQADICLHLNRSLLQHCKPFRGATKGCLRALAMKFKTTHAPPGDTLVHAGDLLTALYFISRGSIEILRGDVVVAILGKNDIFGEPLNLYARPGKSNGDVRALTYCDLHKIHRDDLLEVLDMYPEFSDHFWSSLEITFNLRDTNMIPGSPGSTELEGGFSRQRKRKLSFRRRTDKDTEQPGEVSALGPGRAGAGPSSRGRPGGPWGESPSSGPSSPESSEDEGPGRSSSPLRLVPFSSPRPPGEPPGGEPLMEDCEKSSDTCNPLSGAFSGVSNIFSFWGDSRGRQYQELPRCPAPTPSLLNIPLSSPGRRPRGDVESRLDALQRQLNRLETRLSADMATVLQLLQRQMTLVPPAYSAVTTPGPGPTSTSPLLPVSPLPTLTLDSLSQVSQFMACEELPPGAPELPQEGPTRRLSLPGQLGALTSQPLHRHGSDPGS

Structure (SMILES)	Activity (Rattus norvegicus [1])	Activity (Rattus norvegicus [2])	Activity (Rattus norvegicus [3])	Activity (Rattus norvegicus [4])	Activity (Rattus norvegicus [5])	Activity (Rattus norvegicus [6])	fold change (FC) (3T3-L1)	Activity (Rattus norvegicus [7]) [mg/dL]	Activity (Rattus norvegicus [8]) [mg/dL]	Activity (Rattus norvegicus [9])	Activity (Rattus norvegicus [10])	IC50 [11] [µM]	Activity (Rattus norvegicus [12])
O=C1NC(=O)/C(=C\c2ccccc2OCc2nnc(-c3ccccc3)o2)S1	Non-toxic	Active	Active	Non-toxic	Non-toxic	Active	2.1	139.6	–	–	–	–	–
COc1cc(/C=C2/SC(=O)NC2=O)ccc1OCc1nnc(-c2ccccc2)o1	Non-toxic	Active	Active	Non-toxic	Non-toxic	Active	–	139.7	–	–	–	–	–
COc1cc(/C=C2/SC(=O)NC2=O)ccc1OCc1nnc(-c2ccc(Br)cc2)o1	Non-toxic	Active	Active	Non-toxic	Non-toxic	Active	–	135.2	–	–	–	–	–
CN(CCOc1ccc(CC2SC(=O)NC2=O)cc1)c1ccccn1 (stereo not drawn) [ROSIGLITAZONE]	–	–	–	–	–	–	1	–	144.2	–	–	–	–
O=C1NC(=O)/C(=C\c2ccccc2OCc2nnc(COc3ccc(Cl)cc3Cl)o2)S1	Non-toxic	Active	Active	Non-toxic	Non-toxic	Active	2	134	–	Active	Active	29	Non-toxic
CCc1ccc(CCOc2ccc(CC3SC(=O)NC3=O)cc2)nc1 (stereo not drawn) [PIOGLITAZONE]	Toxic	Active	Active	Toxic	Non-toxic	Active	–	–	132	–	–	–	–
